Hsp90 inh = displaces geldanamycin probe from tumor Hsp90 | P07900 | NCI-N417 lysate Hsp90, Cy3B-geldanamycin FP displacement | inhibition, % at 30 µM | hit rate 0.35% among 64,000;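 active = inhibition above 50%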
M1 agonist = activates the M1 muscarinic receptor; B-score at 10 µM; CHO-M1 cells, Fluo-4 calcium fluorescence, agonist mode; stronger effect = higher value; hit rate 3% among 64,000; AID 626;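 active = fluorescence rise, raw or as B-score row- and column-corrected plate score, outside the 99.7% band of its plate's samples, either direction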
E coli WT exp = blocks growth of wild type E. coli BW25113 | OD600 absorbance | growth inhibition, % at 100 µM | hit rate 0.15% among 98,000 | AID 710;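 active = growth inhibition above about 50% at one test dose, limit read from the data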;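 note: growth measured after 20 h incubation at 37 °C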
Ecoli tolC = E. coli tolC mutant growth inhibition. hit rate 2.2% among 65,000. E. coli BW25113 tolC mutant growth, OD615. growth inhibition, % at 10 µM (by protocol);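 active = growth inhibition at or above a cutoff equal to the mean over every tested compound plus 3 SD, cut at about 60% in these data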;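 note: growth measured after 20 h incubation at 37 °C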
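Test system – E. coli BW25113 ΔtolC::kan, tolC deletion mutant strain · Detection – OD at 615 nm · Buffer or medium – LB with kanamycin 50 µg/mL · Times – 20 h compound exposure of bacteria at 37 °C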
BAP1 block = inhibitors of human BAP1 deubiquitinase; hit rate 0.48% among 72,000; Q92560; recombinant BAP1, Ub-AMC hydrolysis fluorescence kinetic; stronger effect = lower value; AID 436; calls only at 20 µM;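 active = activity remaining at or below 50% of control, provided the compound also passes the data quality filters; inactive = the rest, including low values that fail the filters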
Target sequence (Q92560 whole entry, looked up): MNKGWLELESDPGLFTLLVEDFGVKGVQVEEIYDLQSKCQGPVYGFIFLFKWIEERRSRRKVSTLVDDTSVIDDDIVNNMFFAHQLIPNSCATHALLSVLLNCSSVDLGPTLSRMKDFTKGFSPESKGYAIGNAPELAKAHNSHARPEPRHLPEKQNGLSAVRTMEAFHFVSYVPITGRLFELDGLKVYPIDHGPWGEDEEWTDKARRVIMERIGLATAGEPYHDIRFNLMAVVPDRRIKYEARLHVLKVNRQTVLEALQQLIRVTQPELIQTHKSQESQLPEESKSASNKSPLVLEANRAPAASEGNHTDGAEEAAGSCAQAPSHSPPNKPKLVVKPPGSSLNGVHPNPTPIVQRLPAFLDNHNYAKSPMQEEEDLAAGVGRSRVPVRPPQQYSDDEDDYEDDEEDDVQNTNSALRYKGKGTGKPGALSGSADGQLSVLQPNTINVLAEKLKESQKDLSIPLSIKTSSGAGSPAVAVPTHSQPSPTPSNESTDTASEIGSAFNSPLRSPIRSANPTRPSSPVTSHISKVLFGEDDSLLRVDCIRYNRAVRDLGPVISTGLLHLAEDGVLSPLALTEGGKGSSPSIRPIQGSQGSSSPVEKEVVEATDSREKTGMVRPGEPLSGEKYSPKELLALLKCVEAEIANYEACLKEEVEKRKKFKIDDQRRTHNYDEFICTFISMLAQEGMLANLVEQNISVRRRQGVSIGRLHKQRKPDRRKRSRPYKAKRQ
M1 antag = M1 muscarinic receptor (rat) antagonism; P08482; CHO-M1 cells, Fluo-4 calcium, ACh EC80 antagonist mode; stronger effect = lower value; B-score at 10 µM; hit rate 3.4% among 64,000; AID 628;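 active = calcium fluorescence response, raw or row-and-column corrected B-score, differing from the plate sample mean either way at a set confidence level, mostly lower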
M1 antag confirm = M1 muscarinic receptor (rat) antagonism, confirmed; CHO-M1 cells, Fluo-4 calcium, ACh EC80 antagonism; stronger effect = lower value; hit rate 43% among 1,700; calcium response (max-min fluorescence) at 10 µM; shares compounds with M1 antag;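 active = calcium response below the same-plate mean of wells given acetylcholine alone at its 80%-effect dose, minus 3 SD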
mGluR4 antag = acts on human mGluR4 in M1 antagonist selectivity test; shares compounds with M1 antag; CHO-mGluR4 calcium flux, Fluo-4 fluorescence, glutamate EC80; stronger effect = lower value; fluorescence response (max-min) at 10 µM; hit rate 0.9% among 1,700; AID 678;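 active = fluorescence response below the plate's average for near-maximal glutamate wells, less 3 SD of those wells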;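 note: raw unnormalized fluorescence span taken in the window right after glutamate addition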
Numbers stand for hits; . = inactive; / = no result shown. Sampled rows, rich in hits. Any-hit rate of the full collection: about 5.1%.

SMILES | Hsp90 inh | M1 agonist | E coli WT exp | Ecoli tolC | BAP1 block | M1 antag | M1 antag confirm | mGluR4 antag
O=C(N1CCOCC1)C1(c2ccccc2)CCCCC1 | . | . | . | . | . | . | / | /
CCCc1cc2c(=O)c(-c3ccccn3)coc2cc1OC(C)=O | / | / | / | / | . | / | / | /
CCC(c1ccccc1)c1nc(-c2ccccn2)no1 (stereo not given) | . | . | . | . | . | -6 | . | .
CN(c1ccc(C(=O)N2CCN(Cc3ccc4c(c3)OCO4)CC2)cc1)S(=O)(=O)c1ccccc1 | / | / | . | / | / | / | / | /
CC(=O)c1ccc(N=c2oc3ccc(Br)cc3cc2C(N)=O)cc1 | / | / | / | / | . | / | / | /
COc1ccc(OC)c(N=C2C(=O)Nc3ccccc32)c1 | . | . | . | . | . | . | / | /
Cc1ccc2cc3cc(C(=O)NCCCN4CCCCCC4)oc3nc2c1 | . | . | . | . | / | . | / | /
CCN(CC)CCNC(=O)c1cc2c(-c3ccc(Cl)cc3)nn(C)c2s1 | . | . | . | . | . | -2.9 | . | .
COc1nc(NC(C)=O)nc(C)c1Br | / | . | . | . | / | -10 | . | .
COC(=O)c1[nH]c2ccc(Br)cc2c1NC(=O)CN1CCN(C2CCCCC2)CC1 | . | . | . | . | . | -7.5 | 324 | .
CCC1CCCCN1CCCNC(=O)c1cn(CC(C)C)c(=O)c2cc(OC)c(OC)cc12 (stereo not given) | / | . | . | . | / | -1.2 | 458 | .
CNC(=O)COC(=O)c1cc2c(C)nn(-c3ccc(F)cc3)c2s1 | / | / | . | / | / | / | / | /
COc1cc(C2NC(=O)N(C)C(C)=C2C(=O)OCCC(C)C)cc(Cl)c1O (stereo not given) | / | / | / | / | . | / | / | /
CCOC(=O)c1ccc(Oc2c(C)oc3c(CN4CCN(C)CC4)c(O)ccc3c2=O)cc1 | . | . | . | . | . | -4.4 | 405 | .
CN(C)c1ccc(C=Nc2sc3c(c2C#N)CCCC3)cc1 | / | / | / | / | . | / | / | /
COc1cccc(C=Nc2ccc3c(c2)OCCO3)c1O | . | . | . | . | . | . | / | /
CC(C)C(c1nnnn1C1CCCCC1)N1CCc2ccccc21 (stereo not given) | / | / | . | / | / | / | / | /
CCN1CCN(Cc2ccc(OCc3ccccc3)cc2)CC1 | . | . | . | . | . | -4.4 | 345 | .
CCc1ccccc1NC1c2ccccc2C(=O)N1Cc1ccco1 (stereo not given) | . | . | . | . | . | -2.2 | . | .
CCCCN(C(=O)c1ccc(Cl)cc1)C1CC2CCC(C1)N2C (stereo not given) | . | . | . | . | . | -2.1 | 369 | .
O=C(NCCN1CCOCC1)c1cc2sccc2n1Cc1ccc(F)cc1 | . | . | . | . | . | . | / | /
O=C(OCCN1C(=O)c2cccc([N+](=O)[O-])c2C1=O)c1ccc([N+](=O)[O-])cc1 | / | / | / | / | . | / | / | /
CCCCCCN=C(C)C1=C(O)C(C(=O)OC)C(C)(C)CC1=O (stereo not given) | . | . | . | . | . | . | / | /
O=C(Nc1cccc(S(=O)(=O)C(F)F)c1)c1ccc(Cl)c(S(=O)(=O)N2CCOCC2)c1 | . | . | . | . | . | -2.2 | . | 104
Cc1ccc(CNc2ncc(-c3ccc4c(c3)OCO4)n2C)cc1 | . | . | . | . | . | -2.9 | 447 | .
SMILES | Hsp90 inh | M1 agonist | E coli WT exp | Ecoli tolC | BAP1 block | M1 antag | M1 antag confirm | mGluR4 antag
O=C(NCCCO)Nc1ccc2nc(-c3ccco3)c(-c3ccco3)nc2c1 | / | / | . | / | / | / | / | /
Cn1c(-c2ccc(F)cc2)cnc1NCc1ccc(C#N)cc1 | . | . | . | . | . | -3.4 | . | .
COc1ccc(N2CCN(c3ncnc4c3[nH]c3ccccc34)CC2)cc1 | / | / | . | / | / | / | / | /
CC(=O)c1ccc(OCC(O)CN2C(C)CCCC2C)cc1 (stereo not given) | . | . | . | . | . | -2 | . | .
CCCCc1cc(=O)oc2cc(C)c(CN3CCCC3)c(O)c12 | . | . | . | . | / | . | / | /
O=C(Cn1cnc([N+](=O)[O-])n1)N1CCCC1 | / | / | / | / | . | / | / | /
Cc1ccc2cc3cc(C(=O)NCCCN4CCc5ccccc5C4)oc3nc2c1 | . | . | . | . | / | -3.4 | . | .
CCCCN1C(=O)C2ON(c3ccccc3C)C(c3ccco3)C2C1=O (stereo not given) | . | . | . | 61 | . | -0.94 | 532 | .
Cc1ccc(Cn2nnc3c(=O)n(Cc4cccc(C)c4)cnc32)cc1 | . | . | . | . | . | -3.4 | 481 | .
COCCn1c(SCc2cccnc2)nnc1-c1ccco1 | . | . | . | / | . | -3 | . | .
CCOCCCNC(=O)c1cc2c(-c3ccc(Cl)cc3)nn(C)c2s1 | . | . | . | . | . | . | / | /
CCN(CC)c1ccc(C2C(C(=O)OC)=C(C)NC(C)=C2C(=O)OC)cc1 | . | . | . | . | . | -2.7 | 209 | .
CCC1Oc2ccccc2N(CC(=O)NCCN2CCc3ccccc3C2)C1=O (stereo not given) | . | . | . | . | . | -1.7 | 583 | .
CCOc1ccccc1NC(=O)C1=C(C)NC(=O)NC1c1ccc(Cl)cc1 (stereo not given) | / | / | / | / | . | / | / | /
Cc1ccc(Cc2cnc(NC(=O)c3ccco3)s2)cc1 | / | / | . | / | / | / | / | /
CCOc1ccccc1NC1c2ccccc2C(=O)N1c1ccc(C)cn1 (stereo not given) | . | . | . | . | . | . | / | /
Cc1ccc(NC(=O)c2cc3cc(Br)ccc3oc2=O)c(C)c1 | / | / | / | / | . | / | / | /
CCOC(=O)N1CCN(C(=O)CN(c2ccc(C)cc2)S(=O)(=O)c2c(C)noc2C)CC1 | . | . | . | . | . | -1.1 | . | .
O=C(N1CCN(CCO)CC1)N1c2ccccc2C=Cc2ccccc21 | . | . | . | . | . | -3.2 | 437 | .
O=C(COC(=O)C12CC3CC(CC(O)(C3)C1)C2)NC(=O)NCc1ccco1 | . | . | . | . | . | -17 | 571 | .
Nc1nc(CN2CCOCC2)cs1 | . | . | . | . | . | -0.83 | . | .
Cc1ccccc1OCC(=O)Nc1c(C)n(C)n(-c2ccccc2)c1=O | / | / | / | / | . | / | / | /
NC(=O)c1cc2cc([N+](=O)[O-])ccc2oc1=Nc1cccc2ccccc12 | / | / | / | / | . | / | / | /
Cc1ccc(C(=O)Nc2sc3c(c2C(=O)N2CCC(C)CC2)CCCC3)cc1 | / | / | / | / | . | / | / | /
COc1ccc(C=Nc2nc3ccccc3n2CCN2CCCCC2)cc1 | / | / | / | / | . | / | / | /
CC1(C)CC2CC(C)(CN2C(=O)c2cccs2)C1 (stereo not given) | . | / | . | . | . | / | / | /
Cn1c(-c2ccc3c(c2)OCO3)cnc1NCc1ccc(Cl)cc1 | . | . | . | . | . | -6.6 | 358 | .
Cc1c(Cc2ccccc2)c(N2CCOCC2)n2c(nc3ccccc32)c1C#N | / | / | / | / | . | / | / | /
CCOC(=O)CCc1c(C)c2ccc(OCC(=O)OC(C)C)cc2oc1=O | . | . | . | . | . | -2.4 | . | .
